Source: PubChem
Compounds with a hit are over-represented: about 9.4% of the library has one in this group of screens.
CSC inhib – blocks cancer stem cells; cancer stem cell-like cells viability, luminescence; inhibition, % at 7.5 µM; 300,000 compounds, 1.1% hits; AID 2717; in the data active means inhibition above about 75%; tested in HMLE shEcad cells
Mdm2 MdmX PPI – human Mdm2/MdmX binding inhibition. O15151+Q00987. SaOS-2 split-luciferase Mdm2/MdmX complementation, luminescence. inhibition, % at 8 µM. 330,000 compounds, 3% hits;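 active means inhibition of at least 50% at 8 µM in the primary screen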
L major viab – inhibitors of Leishmania major promastigote growth; AID 1063; inhibition, % at 10 µM; 200,000 compounds, 9% hits; Leishmania major promastigotes, resazurin fluorescence viability; in the data active means inhibition above about 50%;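 further: promastigotes grown with compound for 44 hours at 28 °C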
Beta cell apopt – blocks beta cell apoptosis | INS-1E cytokine-induced death, ATP luminescence, 48 h; percent of positive-control rescue, neutral wells zero | protection from apoptosis, % (concentration not given with the values) | 300,000 compounds, 0.8% hits;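 active means Every replicate reaches about 75%, or at least half do and their mean reaches it too, limit read from the data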;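 further: 0% = cytokine-treated negative control wells and 100% = positive control rescue; higher means more ATP so stronger rescue from cytokine killing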
T cruzi repl – T. cruzi replication inhibition | 300,000 compounds, 1.4% hits | T. cruzi beta-gal in NIH3T3, luminescence, 90 h | inhibition, % (no concentration beside the values);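 active means mean inhibition across valid replicates above about 55%, limit read from the data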;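 further: signal also drops with host cell toxicity which is not excluded here; 0% = plate median of DMSO wells and 100% = zero luminescence signal; higher percent means less beta-gal luminescence so fewer parasites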
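Assay system: NIH/3T3 fibroblasts plus reporter T. cruzi. Amount: NIH/3T3 cells, 5,000 per well. Buffer or medium: DMEM, 2% fetal bovine serum. Doses: compound pinned at 50 nL/well, DMSO. Schedule: ≥90 h infection period, 3 h prior cell attachment. Signal: luminescent β-galactosidase signal after 60 min lysis. Read-out: parasite load inhibition, %.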
SKKanGAS inh – inhibitors of SKKanGAS S. pyogenes growth in kanamycin (SK-promoter or general growth effect). AID 1662. inhibition, % at 7.5 µM. BacTiter-Glo, 6 h. 300,000 compounds, 1.3% hits;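 active means mean replicate score, as percent of positive control median, at least 50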;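 further: strain carries kanamycin resistance gene driven by streptokinase promoter and grows in 40 µg/ml kanamycin; loss of luminescence reflects streptokinase promoter inhibition or plain growth inhibition; 0% = median of DMSO wells and 100% = positive control at its reference dose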
* = called active by the depositor; x = no result shown.

SMILES	CSC inhib	Mdm2 MdmX PPI	L major viab	Beta cell apopt	T cruzi repl	SKKanGAS inh
Cc1ccc(SCCNC(=O)/C=C/c2ccc([N+](=O)[O-])cc2)cc1	x	-2	62*	x	16	-9
COc1cc(Cl)c(S(=O)(=O)NCc2ccccn2)cc1Cl	4	1	-5	-13	-6	-1
Nc1ncnc2c1ncn2[C@@H]1O[C@H](CNC(=O)[C@@H]2CCN2)[C@@H](O)[C@H]1O	x	7	x	x	x	x
CCC(C)[C@H](NC(=O)N1CC(=O)Nc2ccccc21)C(=O)N[C@H](Cc1ccccc1)C(=O)O (stereo partly specified)	-13	-6	x	-5	-2	-3
Oc1ccccc1N=Cc1sc2ccccc2c1Cl	13	33	57*	3	-10	1
C(=N\Nc1nc2ccccc2[nH]1)/c1ccc2c(c1)OCCO2	26	-75	x	x	34	20
COC(=O)NC(=S)Nc1ccc(Oc2ccc(Cl)cc2)c(Cl)c1	x	27	4	x	74*	-6
Cc1c(CN(C)C)c2c(n1Cc1ccccc1)C(=O)c1ccccc1-2	10	45	75*	-3	11	-2
CCC(=S)/C=C1\Sc2ccccc2N1CCCS(=O)(=O)O	-11	-21	-4	x	2	-3
CCCNC(=O)Cn1sc2nc(C)cc(C)c2c1=O	31	9	x	-1	56*	6
COc1ccccc1C(=O)Nn1c(C2CCC2)nc2ccccc2c1=O	x	-8	7	-2	56*	-3
CC(=O)c1ccc(NC(=S)Nc2cccc(Cl)c2C)cc1	6	8	2	-4	-20	3
COc1ccc(Cl)cc1NC(=O)c1ccco1	-4	4	64*	-1	-15	-4
C=CCN(c1ccc(C(=O)Nc2ccc(C)c(C)c2)cc1)S(C)(=O)=O	1	-10	55*	8	-34	-12
CC1CCCC(C)N1CC(O)COCC1COc2ccccc2O1 (stereo unspecified)	19	16	52*	0	0	-3
CCOC(=O)N1CCC(NCCNC(=O)c2cccs2)CC1	-3	1	88*	-1	18	5
CC(C)c1ccc(NC2CCCN(C(=O)CCc3cnn(C)c3)C2)cc1 (stereo unspecified)	-9	17	x	-7	5	9
COc1ccc(C(C)(C)C)cc1NC(=O)c1ccccc1-n1cnnn1	1	0	x	-2	x	x
CC(C)OCCCNC(=O)CCCC(=O)Nc1ccc(OCCc2ccccc2)cc1	4	-22	x	-1	-11	4
COc1ccc(/C=C2\SC(=O)N(CCNC(=O)Cc3coc4cc(OC)ccc34)C2=O)cc1	20	6	59*	6	11	-4
Cc1noc(C)c1C(=O)OCC(=O)Nc1ncc(Cl)c(C)c1Cl	-19	5	x	-2	x	x
CSc1ccccc1-c1n[nH]c(=S)o1	x	-20	-3	x	1	56*
Cc1ccoc1C(=O)Nc1cccc2ccccc12	45	10	x	0	0	0
O=C(Nc1ccc(F)cc1)c1cccnc1	8	16	x	76*	-18	-1
CC1CCC(N2CCN(S(C)(=O)=O)CC2)CC1 (stereo unspecified)	-5	-8	89*	-8	-9	-1
SMILES	CSC inhib	Mdm2 MdmX PPI	L major viab	Beta cell apopt	T cruzi repl	SKKanGAS inh
COC(=O)C(=NNc1c(C)n(C)n(-c2ccccc2)c1=O)C(=O)OC	-14	-27	-5	-1	-3	-10
COc1ccccc1CN(Cc1ccco1)S(=O)(=O)c1ccc(-n2cnnn2)c(OC)c1	2	0	73*	3	14	22
Cc1cc(NC(=O)CC2Oc3ccccc3NC2=O)ccc1Br (stereo unspecified)	-2	21	x	-1	-11	2
CC(=O)Nc1cc[n+](C(C)C(=O)c2ccc(Br)cc2)cc1 (stereo unspecified)	11	-12	-4	5	-8	-5
CC(C)COc1cccc(C(=O)N(CC(=O)Nc2ccccc2C(F)(F)F)Cc2ccco2)c1	x	-13	x	2	x	x
CCOc1ccc(Nc2nc(NCC3CCCO3)c3ccccc3n2)cc1 (stereo unspecified)	-15	28	101*	52	48	-7
CCCOc1cccc(CN2CCCCC2c2cccnc2)c1 (stereo unspecified)	-6	-3	36	-2	55*	2
COCCNC(=O)c1cc2cc3ccc(OC)cc3nc2o1	-3	-4	x	2	-3	-3
COc1ccc(CN(C)C(=O)C2CCN(C(=O)Nc3ccccc3)CC2)cc1	-8	17	x	-1	-4	21
C=CCNC(=O)/C(C#N)=C/c1c(N(Cc2ccccc2)Cc2ccccc2)nc2ccccn2c1=O	8	32	76*	26	37	12
COc1ccc(/C=N/Nc2nc(N3CCCCC3)nc(N3CCCCC3)n2)cc1[N+](=O)[O-]	13	5	96*	x	30	0
COc1cc(NC(=O)c2cccc(Cl)c2)c(OC)cc1NC(=O)CN1CCCCC1	-5	30	28	x	40	5
COC(=O)c1c(O)cc(C(C)(C)C)n(-c2ccc(F)cc2)c1=O	-2	-21	63*	2	6	6
O=C1CC(NS(=O)(=O)c2ccc([N+](=O)[O-])cc2)CN1c1ccc(Cl)cc1 (stereo unspecified)	-8	15	x	5	62*	3
CCOC(=O)c1sc(=NC(=O)c2c(F)cccc2F)n(C)c1C	4	2	x	-6	3	-6
CCOC(=O)c1cc2sccc2n1CC(=O)N1CCCc2ccccc21	-9	20	92*	6	39	27
CCC(CO)Nc1ccc(-c2n[nH]c(=O)c3ccccc23)cc1[N+](=O)[O-] (stereo unspecified)	1	16	x	2	-5	2
Cc1ccccc1NC(=O)C1Cc2ccccc2CN1C(=O)OCc1ccccc1 (stereo unspecified)	-1	-25	92*	-1	14	-12
COc1ccc(S(=O)(=O)N2CCC(CN3C(=O)c4cccc5cccc(c45)C3=O)CC2)cc1	-8	-10	98*	1	38	-3
Clc1ccccc1COc1ccc(/C=N/n2cnnc2)cc1	x	-5	39	-3	20	10
CCCC(=O)N1CCc2cc(OC)c(OC)cc2C1COc1ccccc1OC (stereo unspecified)	-7	0	x	-4	21	-6
COc1ccc(OC)c(S(=O)(=O)Nc2cccc(F)c2)c1	-1	-18	97*	-7	12	0
Cn1c(=O)c(C(=O)NNC(=O)c2ccccc2Cl)c(O)c2ccccc21	17	30	x	-1	-9	51*
COc1cccc(/C=C2\SC(=S)N(CCC(=O)NNC(=O)c3ccccc3OC)C2=O)c1	12	8	x	-5	-8	10
COc1ccc(S(=O)(=O)Nc2cccc(F)c2)cc1C	4	3	65*	-5	1	-16
O=C(Nc1ccccc1N1CCOCC1)c1cccc2c(Br)cccc12	0	20	x	5	10	8
COc1ccccc1/C=C/C(=O)Oc1cccc2cccnc12	4	31	99*	0	-16	-16
